Tb hexokinase: blocks Trypanosoma brucei hexokinase 1 activity; recombinant TbHK1, G6PDH-coupled NADH A340; hit rate 0.11% among 220,000; inhibition, % at 10 µM;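 active means inhibition of 50% or more in the single-dose primary screen; inactive means inhibition below 50%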
EP2 mod: modulates human prostaglandin E2 receptor EP2 signaling. hit rate 0.83% among 260,000. EP2-expressing cells, cAMP HTRF FRET, PGE2 co-stimulation. induction, % at 25 µM. P43116. AID 940;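 active means compounds whose cAMP rise, as percent of the full-agonist control response, exceeds 60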;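 further: rat C6 glioma line stably carrying human EP2 under a CMV promoter; the protocol text gives 20 µM as final concentration; 100% = response of wells given 1 µM PGE2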
Target sequence (P43116 whole entry, looked up): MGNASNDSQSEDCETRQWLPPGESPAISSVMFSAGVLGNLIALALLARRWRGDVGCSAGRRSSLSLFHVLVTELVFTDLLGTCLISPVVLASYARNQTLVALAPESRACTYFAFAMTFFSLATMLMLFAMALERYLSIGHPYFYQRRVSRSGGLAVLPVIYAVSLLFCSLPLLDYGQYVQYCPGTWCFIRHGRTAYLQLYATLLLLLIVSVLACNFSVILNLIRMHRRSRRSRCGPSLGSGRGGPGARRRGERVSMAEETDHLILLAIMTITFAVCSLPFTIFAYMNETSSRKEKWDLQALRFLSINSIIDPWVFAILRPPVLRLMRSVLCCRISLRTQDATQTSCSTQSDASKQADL
PfGluPho inh: PfG6PD (Plasmodium falciparum) enzyme inhibition. PfGluPho enzyme, NADPH resazurin-diaphorase fluorescence. inhibition, % at 20 µM. hit rate 0.78% among 350,000. AID 504690;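 active means inhibition reaching at least a set limit at 20 µM in the primary screen, cut at about 59% in these data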;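 further: 0% = DMSO wells with substrate and 100% = DMSO wells lacking glucose-6-phosphate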
HKDC1 inhibitor: HKDC1 (human) hexokinase inhibition. Q2TB90. recombinant HKDC1, G6PDH/diaphorase resazurin coupled fluorescence. inhibition, % at 20 µM. hit rate 0.16% among 340,000. AID 493160;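 active means inhibition above about 35% when tested at 20 µM, limit read from the data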;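 further: plate controls were DMSO wells with enzyme for no effect and DMSO wells lacking enzyme for full effect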
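Test system: recombinant HKDC1 (HK5) hexokinase enzyme, produced in-house; Amount: enzyme 5 µg/mL final; Buffer or medium: Tris pH 8.0 buffer with MgCl2, Tween-20, BSA, BME; Reagent: glucose and ATP substrates; Doses: 20 µM test compound, 1% DMSO; Incubation: 90 min reaction incubation at room temperature, dark; Detection: resorufin fluorescence at 613 nm.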
PHOSPHO1 inh: blocks human PHOSPHO1 phosphatase activity | recombinant PHOSPHO1, absorbance phosphatase assay | inhibition, % at 13.3 µM | AID 1565 | hit rate 1.1% among 290,000 | Q8TCT1; in the data active means inhibition above about 60%
Target sequence (Q8TCT1 whole entry, looked up): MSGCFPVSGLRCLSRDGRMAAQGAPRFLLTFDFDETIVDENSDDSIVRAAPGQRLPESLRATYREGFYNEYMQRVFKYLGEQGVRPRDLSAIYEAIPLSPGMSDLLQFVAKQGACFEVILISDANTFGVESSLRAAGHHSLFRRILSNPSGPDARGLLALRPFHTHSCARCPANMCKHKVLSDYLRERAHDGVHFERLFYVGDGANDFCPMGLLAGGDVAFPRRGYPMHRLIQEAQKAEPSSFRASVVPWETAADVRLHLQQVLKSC
EP2 antag: EP2 receptor (human) inhibition. P43116. C6 glioma cells expressing human EP2, cAMP TR-FRET; cells stimulated with saturating PGE2. inhibition, % at 25 µM. hit rate 0.52% among 260,000. AID 1422;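 active means percent inhibition above 40 after rounding to a whole number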;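 further: rat C6 glioma host cells with rolipram phosphodiesterase inhibitor present; the protocol text gives 20 µM as final concentration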
PfG6PD confirm: confirmation of Plasmodium falciparum G6PD inhibitors; shares compounds with PfGluPho inh; recombinant PfGluPho, NADPH-diaphorase-resazurin fluorescence; inhibition, % at 20 µM; hit rate 34% among 2,400;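 active means inhibition of at least 50% at 20 µM in any single replicate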;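 further: 0% = DMSO with substrate and 100% = DMSO lacking glucose-6-phosphate substrate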
Diaphorase 10uM: inhibits diaphorase or oxidizes, flagging false PfG6PD hits; inhibition, % at 20 µM; hit rate 39% among 820; shares compounds with PfGluPho inh; diaphorase-coupled resazurin reduction, fluorescence, NADPH 10 uM; AID 504862;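 active means average inhibition reaching 50% or more with the compound at 20 µM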;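 further: resorufin red fluorescence formed as diaphorase reduces resazurin using NADPH; 0% = DMSO with enzyme and 100% = DMSO without enzyme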
Diaphorase 30uM: inhibits diaphorase or oxidizes, flagging false PfG6PD hits. shares compounds with PfGluPho inh. Diaphorase/resazurin coupled assay, resorufin fluorescence, 30 uM NADPH. inhibition, % at 20 µM. hit rate 29% among 820. AID 504863;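 active means inhibition averaging 50% or more, tested at 20 µM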;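 further: 0% = DMSO with enzyme and 100% = DMSO wells lacking diaphorase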
The depositor's hits bear a star; nt = no result given. Sampled rows, rich in hits. Any-hit rate of the full collection: about 2.5%.

SMILES	Tb hexokinase	EP2 mod	PfGluPho inh	HKDC1 inhibitor	PHOSPHO1 inh	EP2 antag	PfG6PD confirm	others
Cc1cc(C)c(S(=O)(=O)c2ccccc2Cl)c(Cl)n1	7	-23	nt	nt	-17	4	nt
Cc1cc(C=C2C(=O)c3ccccc3C2=O)c(C)n1-c1cccc(C(=O)O)c1	3	-33	61*	-2	-10	9	47
Cc1ccc2nc3c(cc2c1)CN(Cc1ccco1)C(=NCC1CCCO1)S3 (stereo not given)	-5	15	12	3	31	10	nt
C#CCOCCOCCOCCNc1nc(N2CCN(C(=O)CCCCCCCCCCNC(=O)Cn3cc(CCCCCN)nn3)CC2)nc(N2CCN(C(=O)CCCCCCCCCCNC(=O)[C@H](CO)n3cc(CCCCCN)nn3)CC2)n1	nt	nt	62*	-7	nt	nt	21
O=C(CSc1nnc(-c2ccc(S(=O)(=O)N3CCCC3)cc2)o1)c1ccc2c(c1)OCCO2	nt	-11	nt	nt	nt	12	nt
COc1ccc(-n2nnnc2SCC(=O)Nc2cccc(C)c2C)cc1	nt	-98	nt	nt	nt	17	nt
O=[N+]([O-])c1ccc(Nc2cccc3c2[nH]c2c(-c4ccccc4)nccc23)c([N+](=O)[O-])c1	nt	nt	84*	9	nt	nt	26
CC1(OC(=O)C2CCCC2)C(=O)C=C2C=C(c3ccsc3)N(Cc3ccc4c(c3)OCO4)C=C2C1=O (stereo not given)	-23	14	61*	27	9	13	53*	Diaphorase 10uM=8;Diaphorase 30uM=3
Cc1cc(O)c(CN(C)C)c2c1C(=O)/C(=C/c1ccco1)O2	nt	nt	17	3	26	nt	nt
Clc1ccc2nc(-c3ccccc3)cn2c1	nt	nt	64*	0	nt	nt	37
Cc1ccc(-c2c(C#N)c(N)nc3c2CCCC3)o1	-5	28	-12	-2	-8	8	nt
C=CCN(CC=C)C(=O)c1cccc(OC2CCN(S(=O)(=O)N(C)C)CC2)c1	nt	nt	8	-4	24	nt	nt
COc1ccccc1NC(=O)c1ccc2[nH]c(C)c(C)c2c1	nt	nt	81*	-4	-7	nt	32
Cc1ccc2[nH]c(=O)c(CN(C3CCCCC3)S(=O)(=O)c3ccccc3Cl)cc2c1	nt	-9	nt	nt	nt	7	nt
CN(C(=O)c1sc2nc(N3CCCC3)c3c(c2c1N)CC(C)(C)OC3)c1ccccc1	nt	nt	66*	3	14	nt	-3
Cc1ccccc1C(=O)Nc1nnc(-c2ccco2)s1	-4	-9	-6	-5	17	18	nt
OCc1ccccc1SSc1ccccc1CO	nt	nt	67*	-1	nt	nt	54*	Diaphorase 10uM=-19;Diaphorase 30uM=14
O=S(=O)(NNc1ncc(C(F)(F)F)cc1Cl)c1ccc(F)cc1F	nt	nt	65*	-1	nt	nt	42
O=c1[nH]c2ccc(NCc3ccccc3OCc3ccc(Cl)cc3)cc2[nH]1	nt	nt	73*	18	29	nt	47*	Diaphorase 10uM=-9;Diaphorase 30uM=0
CCC(c1nnnn1CCc1ccccc1)N(Cc1cc2c(C)cc(C)cc2[nH]c1=O)C1CCCC1 (stereo not given)	nt	28	nt	nt	nt	10	nt
Cc1cccc(NC(=O)c2cc3ccccc3o2)c1	4	5	65*	-10	-6	7	14
O=C1Nc2ccccc2Nc2ccc([N+](=O)[O-])cc21	nt	nt	-30	7	28	nt	nt
COC(=O)c1c(NC(=O)c2ccco2)sc(C(=O)Nc2cccc(OC)c2)c1C	nt	14	nt	nt	nt	13	nt
COc1ccc(N2CC(C(=O)OCC(=O)Nc3cc(Cl)ccc3C)CC2=O)cc1 (stereo not given)	nt	5	nt	nt	nt	6	nt
CN1C(=O)/C(=C2\SC(=S)N(CCS(=O)(=O)O)C2=O)c2cc(Br)ccc21	nt	17	nt	nt	nt	10	nt
SMILES	Tb hexokinase	EP2 mod	PfGluPho inh	HKDC1 inhibitor	PHOSPHO1 inh	EP2 antag	PfG6PD confirm	others
O=C(Nc1cccc(F)c1)c1ccc(-c2ccccc2Cl)o1	6	-33	79*	2	-6	16	-7
O=C(Nc1nnc(S(=O)(=O)N2CCCCCC2)s1)c1ccc(Cl)cc1	nt	nt	80*	-2	-10	nt	20
Oc1ccc(N2CCN(C(=S)NCCc3ccccc3)CC2)cc1	6	-14	67*	7	-33	5	11
COc1ccc(C(=O)N2CCN(C(=O)c3cccc(OC)c3OC)CC2)cc1	nt	-13	nt	nt	nt	6	nt
COc1ccc(NC(=S)Nc2ccccc2OC)c(OC)c1	1	-19	-6	-10	-13	6	nt
O=C(Nc1ccc(N2CCOCC2)c(Cl)c1)c1ccc(F)cc1	7	0	94*	-5	12	8	27
Nc1ncccc1OCc1cccc(C(F)(F)F)c1	-2	-30	9	8	57	3	nt
Nc1nc(NCc2ccccc2)nc(NCc2ccccc2)c1[N+](=O)[O-]	-18	31	-11	-1	2	4	nt
Cc1ccc(NC(=O)CN2CCC(O)(c3ccccn3)CC2)cc1F	nt	-45	nt	nt	nt	nt	nt
COc1cc2cc(CN(Cc3ccco3)C(=S)Nc3ccccc3)c(=O)[nH]c2cc1OC	nt	27	nt	nt	nt	7	nt
S=c1[nH]nc(-c2ccc3ccccc3n2)n1-c1ccccc1Cl	-8	-7	63*	1	1	8	48
O=C1CC(N2CCN(c3ccc(O)cc3)CC2)C(=O)N1c1ccc2c(c1)OCO2 (stereo not given)	-1	22	60*	-4	30	2	29
Cc1cccc(C)c1NC(=O)Cn1nc(-c2cccs2)cc(N)c1=O	nt	-8	nt	nt	nt	5	nt
CC(=O)OC[C@]1(OC(C)=O)C[C@@]23CC[C@H]4[C@@](C)(CCC[C@@]4(C)C(=O)O)[C@@H]2CC[C@@H]1C3	20	12	-9	0	-16	6	nt
CN1CCc2cccc3c2[C@H]1Cc1ccc(O)c(O)c1-3	16	-35	87*	4	-6	34	89*	Diaphorase 10uM=21;Diaphorase 30uM=3
CCOC(=O)c1sc(N)c(C(=O)Nc2ccccc2)c1C	-16	-56	64*	-10	20	8	15
CC1CN(c2nc3c(c(=O)[nH]2)CCN(Cc2c(F)cccc2F)C3)CC(C)O1 (stereo not given)	nt	-16	nt	nt	nt	nt	nt
Cc1cc(/C=C2\Cc3ccccc3C2=O)c(C)n1-c1ccccc1	-10	14	59*	2	-2	0	15
CC1=CC(=O)C(C(C)C)=C/C1=N/OS(=O)(=O)c1ccccc1	-6	-20	105*	16	0	13	96*	Diaphorase 10uM=73*;Diaphorase 30uM=77*
O=C(Cn1cnc2c(cnn2-c2ccccc2Cl)c1=O)N1CCCCCC1	nt	-9	nt	nt	nt	7	nt
N#Cc1cn(CCOc2ccc(F)cc2)c2ccccc12	8	24	84*	2	-13	16	34
Cc1ccc2nc3c(cc(S(=O)(=O)c4ccccc4)c(=N)n3C3CCCC3)c(=O)n2c1	nt	nt	69*	2	nt	nt	34
